Measured values published in PMC8223195 (Molecular Diversity, 2021).

Columns and labels:
[1] = system: K-562 (chronic myeloid leukemia); assay: IncuCyte real-time proliferation assay, K-562; type: cell-based; conditions: K-562, 72 h; * mean of two independent experiments ± SEM
LN-229 (glioblastoma) = assay: IncuCyte real-time proliferation assay, LN-229; type: cell-based; conditions: LN-229, 72 h; * mean of two independent experiments ± SEM
[2] = system: HL-60 (acute myeloid leukemia); assay: IncuCyte real-time proliferation assay, HL-60; type: cell-based; conditions: HL-60, 72 h; * mean of two independent experiments ± SEM
[3] = system: Z-138 (non-Hodgkin lymphoma); assay: IncuCyte real-time proliferation assay, Z-138; type: cell-based; conditions: Z-138, 72 h; * mean of two independent experiments ± SEM
[4] = system: NCI-H460 (lung carcinoma); assay: IncuCyte real-time proliferation assay, NCI-H460; type: cell-based; conditions: NCI-H460, 72 h; * mean of two independent experiments ± SEM
[5] = system: alpha-tubulin in HEp-2 cells; assay: Tubulin immune fluorescence staining in HEp-2 cells; type: cell-based, human; conditions: HEp-2 cells treated for 3 h
[6] = system: DND-41 (acute lymphoblastic leukemia); assay: IncuCyte real-time proliferation assay, DND-41; type: cell-based; conditions: DND-41, 72 h; * mean of two independent experiments ± SEM
[7] = system: HCT-116 (colorectal carcinoma); assay: IncuCyte real-time proliferation assay, HCT-116; type: cell-based; conditions: HCT-116, 72 h; * mean of two independent experiments ± SEM
[8] = system: peripheral blood mononuclear cells (PBMCs); assay: In vitro apoptosis induction assay in PBMC; type: cell-based; conditions: 72 h
Method in brief: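 Counter-screen on normal PBMCs from two healthy donors. Cells were exposed to graded test-compound concentrations with Caspase-3/7 Green Reagent added. Activated intracellular caspase-3/7 cleaves the reagent at its DEVD motif, marking apoptotic cells. Propidium iodide staining separated dead from live cells. Read-out: numbers of apoptotic and dead cells.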

hCoV-229E = type: cell-based, human corona virus 229E; conditions: […]; (*) mean of three independent experiments ± SEM
[9] = system: Capan-1 (pancreatic adenocarcinoma); assay: IncuCyte real-time proliferation assay, Capan-1; type: cell-based; conditions: Capan-1, 72 h; * mean of two independent experiments ± SEM

COc1ccc(C(=O)C2Sc3nnc(-n4nc(C)cc4C)n3NC2c2ccco2)cc1 (racemic) [Compound 5q, ( ±)-(3-(3,5-Dimethyl-1H-pyrazol-1-yl)-6-(furan-2-yl)-6,7-dihydro-5H-[1,2,4]triazolo[3,4-b][1,3,4]thiadiazin-7-yl)(4-methoxyphenyl)methanone]
IC50 [1]: 2300 ± 1600 nM | IC50 (LN-229 (glioblastoma)): 700 ± 90 nM | IC50 [2]: 2000 ± 400 nM | IC50 [3]: 400 ± 5 nM | IC50 [4]: 2500 ± 200 nM | polymerization of tubulin [5]: inhibit the polymerization of tubulin in a dose-dependent manner | IC50 [6]: 600 ± 200 nM | IC50 [7]: 1000 ± 400 nM | CC50 (HEL 299 cells): < 800 nM | viability of normal PBMCs ([8]; PBMC from two healthy donors, 100 to 0.16 µM): did not inhibit the viability | number of apoptotic and dead cells ([8]; PBMC, 100 µM, caspase-3/7 and PI): small increase in the number of apoptotic and dead cells | EC50 (hCoV-229E): > 100000 nM | IC50 [9]: 1100 ± 700 nM
